Source: ChEMBL document CHEMBL3351343, “Synthesis and biological evaluation of novel sigma-1 receptor antagonists based on pyrimidine scaffold as agents for treating neuropathic pain” (J Med Chem, 2014)
pKi: −log10 of the molar value. One block for each molecule: values may come before it.

Legend:
[1] = target: Sigma non-opioid intracellular receptor 1 (Cavia porcellus, UniProt Q60492); assay: Displacement of [3H]-(+)-pentazocine from sigma-1 receptor in Dunkin Hartley guinea pig brain membranes after 180 mins by liquid scintillation counting analysis; parameters: species or system Membrane
Sequence of Sigma non-opioid intracellular receptor 1 (Q60492 whole entry): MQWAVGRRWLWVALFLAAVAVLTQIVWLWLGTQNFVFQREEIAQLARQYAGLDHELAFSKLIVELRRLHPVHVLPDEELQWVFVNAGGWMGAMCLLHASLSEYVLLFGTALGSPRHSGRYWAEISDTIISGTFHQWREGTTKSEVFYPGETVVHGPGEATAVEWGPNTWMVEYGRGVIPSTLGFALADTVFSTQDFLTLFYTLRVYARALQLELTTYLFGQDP

Cavia porcellus = organism: Cavia porcellus; assay: Selectivity ratio of Ki for Dunkin Hartley guinea pig brain sigma-2 receptor to Ki for Dunkin Hartley guinea pig brain sigma-1 receptor
[2] = Displacement of [3H]-DTG from sigma-2 receptor in Dunkin Hartley guinea pig brain membrane after 120 mins by liquid scintillation counting analysis in presence of (+)-SKF10047; parameters: species or system Cavia porcellus
[3] = Acute toxicity in po dosed Kun Ming mouse after 24 hrs; format: organism-based; conditions: in vivo
Mus musculus [4] = assay: Antinociceptive activity in Kun Ming mouse pain model assessed as reduction in licking and biting time during phase-1 at 80 mg/kg, ip administered 15 mins prior to formalin challenge relative to vehicle-treated control; format: functional; conditions: route intraperitoneal
Procedure, shortened: (§1)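 Kun Ming mice (20 ± 2.0 g), 10–12 per group, given vehicle (30% PEG 400) or drug ip at 10 mL/kg 15 min before intraplantar formalin. Time spent licking or biting the injected paw scored at 0–5 min (phase I) and 15–45 min (phase II). Effect (%) = (LTV − LTD)/LTV × 100.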

Mus musculus [5] = assay: Antinociceptive activity in Kun Ming mouse pain model assessed as reduction in licking and biting time during phase-2 at 80 mg/kg, ip administered 15 mins prior to formalin challenge relative to vehicle-treated control; format: functional; conditions: route intraperitoneal; procedure, shortened: as §1

Compound: CC(C)c1cc(OCCCN2CCCCC2)nc(-c2ccccc2)n1
pKi [1]: 6.73
Ratio Ki (Cavia porcellus): 9.7
pKi [2]: 5.74

Compound: Cc1ccc(-c2nc(C)c(Cl)c(OCCCN3CCCCC3)n2)cc1
pKi [1]: 8.71
LD50 at 24 h [3]: 1680 mg/kg
pKi [2]: 5.81

Compound: FC(F)(F)c1cc(OCCCN2CCCCC2)nc(-c2ccccc2)n1
pKi [1]: 7.56
Ratio Ki (Cavia porcellus): 48
pKi [2]: 5.88

Compound: Cc1nc(-c2ccc(Cl)c(Cl)c2)nc(OCCCN2CCCCC2)c1Cl
pKi [1]: 7.05
pKi [2]: < 5.70

Compound: COc1cc(OCCCN2CCCCC2)nc(-c2ccccc2)n1
pKi [1]: 7.71
Ratio Ki (Cavia porcellus): 46.2
pKi [2]: 6.05

Compound: c1ccc(-c2nc(OCCCN3CCCCC3)cc(C3CC3)n2)cc1
pKi [1]: 6.60
pKi [2]: < 5.70

Compound: Cc1nc(-c2ccccc2)nc(OCCCN2CCCC2)c1C
pKi [1]: 7.94
Ratio Ki (Cavia porcellus): 112
pKi [2]: 5.89

Compound: Cc1ncnc(OCCCN2CCCCC2)c1Cl
pKi [1]: 6.73
Ratio Ki (Cavia porcellus): 5.9
pKi [2]: 5.96

Compound: CCc1cc(OCCCN2CCCCC2)nc(-c2ccccc2)n1
pKi [1]: 7.69
Ratio Ki (Cavia porcellus): 55.6
pKi [2]: 5.94

Compound: CC(C)c1cc(OCCCN2CCCC2)nc(-c2ccccc2)n1
pKi [1]: 6.66
Ratio Ki (Cavia porcellus): 5
pKi [2]: 5.96

Compound: Cc1nc(-c2ccc(F)c(F)c2)nc(OCCCN2CCCCC2)c1Cl
pKi [1]: 9.01
pKi [2]: 6.03

Compound: Cc1cc(OCCCN2CCN(c3ccccc3)CC2)nc(-c2ccccc2)n1
pKi [1]: < 5.70
pKi [2]: < 5.70

Compound: c1ccc(-c2cc(OCCCN3CCCCC3)nc(-c3ccccc3)n2)cc1
pKi [1]: 6.02
pKi [2]: < 5.70

Compound: c1ccc(-c2nc(OCCCN3CCCC3)cc(C3CC3)n2)cc1
pKi [1]: 6.56
pKi [2]: < 5.70

Compound: Cc1nc(-c2ccccc2)nc(OCCCN2CCCC2)c1F
pKi [1]: 8.45
Ratio Ki (Cavia porcellus): 340
pKi [2]: 5.92

Compound: Cc1cc(OCCCN2CCN(C(=O)OC(C)(C)C)CC2)nc(-c2ccccc2)n1
pKi [1]: < 5.70
pKi [2]: < 5.70

Compound: Cc1nc(-c2ccccc2)nc(OCCCN2CCCCC2)c1C
pKi [1]: 8.02
Ratio Ki (Cavia porcellus): 128
pKi [2]: 5.91

Compound: FC(F)(F)c1cc(OCCCN2CCCC2)nc(-c2ccccc2)n1
pKi [1]: 7.56
Ratio Ki (Cavia porcellus): 48
pKi [2]: 5.88

Compound: Cc1cc(OCCCN2CC(C)CC(C)C2)nc(-c2ccccc2)n1 (centres undefined)
pKi [1]: 7.52
Ratio Ki (Cavia porcellus): 55
pKi [2]: 5.78

Compound: Cc1cc(OCCCN(C)C)nc(-c2ccccc2)n1
pKi [1]: 7.08
pKi [2]: < 5.70

Compound: CCN(CC)CCCOc1cc(C)nc(-c2ccccc2)n1
pKi [1]: 7.33
Ratio Ki (Cavia porcellus): 28
pKi [2]: 5.88

Compound: Cc1nc(C)c(Cl)c(OCCCN2CCCCC2)n1
pKi [1]: 7.23
Ratio Ki (Cavia porcellus): 18.4
pKi [2]: 5.97

Compound: Cc1nc(-c2ccc(C(F)(F)F)cc2)nc(OCCCN2CCCCC2)c1Cl
pKi [1]: 8.35
LD50 at 24 h [3]: 377 mg/kg
pKi [2]: 5.75

Compound: Cc1nc(-c2ccccc2)nc(OCCCN2CCCCC2)c1Cl
pKi [1]: 8.63
LD50 at 24 h [3]: 440 mg/kg
pKi [2]: 5.78

Compound: Cc1nc(-c2ccc3ccccc3c2)nc(OCCCN2CCCCC2)c1Cl
pKi [1]: 6.99
pKi [2]: < 5.70

Compound: Cc1nc(-c2ccccc2)nc(OCCCN2CCCC2)c1Cl
pKi [1]: 8.40
LD50 at 24 h [3]: > 2000 mg/kg
pKi [2]: 5.77

Compound: Cc1nc(-c2ccccc2)nc(OCCCN2CCCCC2)c1F
pKi [1]: 8.43
Ratio Ki (Cavia porcellus): 363
pKi [2]: 5.87

Compound: Cc1nc(-c2ccc(F)cc2)nc(OCCCN2CCCCC2)c1Cl
pKi [1]: 8.94
LD50 at 24 h [3]: 884 mg/kg
pKi [2]: 5.88

Compound: Cc1nc(C2CC2)nc(OCCCN2CCCCC2)c1Cl
pKi [1]: 7.40
Ratio Ki (Cavia porcellus): 33.6
pKi [2]: 5.88

Compound: Cc1cc(OCCCN2C(C)(C)CCCC2(C)C)nc(-c2ccccc2)n1
pKi [1]: 6.42
pKi [2]: < 5.70

Compound: COc1ccc(-c2nc(C)c(Cl)c(OCCCN3CCCCC3)n2)cc1
Ratio Ki (Cavia porcellus): 332
pKi [2]: 5.89

Compound: c1ccc(-c2cc(OCCCN3CCCC3)nc(-c3ccccc3)n2)cc1
pKi [1]: 6.13
pKi [2]: < 5.70

Compound: CCCN(CCC)CCCOc1cc(C)nc(-c2ccccc2)n1
pKi [1]: 7.41
Ratio Ki (Cavia porcellus): 27.5
pKi [2]: 5.97

Compound: Cc1cc(OCCN2CCOCC2)nn1-c1ccc2ccccc2c1
Time (Mus musculus [4]): 10.65 s
Time (Mus musculus [5]): 33.16 s

Compound: CCCc1cc(OCCCN2CCCCC2)nc(-c2ccccc2)n1
pKi [1]: 7.46
Ratio Ki (Cavia porcellus): 41.7
pKi [2]: 5.84

Compound: CCCc1cc(OCCCN2CCCC2)nc(-c2ccccc2)n1
pKi [1]: 7.41
Ratio Ki (Cavia porcellus): 35.8
pKi [2]: 5.86

Second part, the molecule after the results:

pKi [1]: 6.37
Ratio Ki (Cavia porcellus): 4.6
pKi [2]: 5.72
Compound: Cc1cc(OCCOCCN2CCOCC2)nc(-c2ccccc2)n1

pKi [1]: 7.51
Ratio Ki (Cavia porcellus): 38.5
pKi [2]: 5.93
Compound: CCN1CCN(CCCOc2cc(C)nc(-c3ccccc3)n2)CC1

pKi [1]: 6.41
pKi [2]: < 5.70
Compound: Cc1cc(OCCCCCN2CCOCC2)nc(-c2ccccc2)n1

pKi [1]: 7.71
Ratio Ki (Cavia porcellus): 46.2
pKi [2]: 6.05
Compound: COc1cc(OCCCN2CCCC2)nc(-c2ccccc2)n1

pKi [1]: 6.31
Ratio Ki (Cavia porcellus): 3.4
pKi [2]: 5.78
Compound: Cc1cc(OCC(O)CN2CCOCC2)nc(-c2ccccc2)n1 (centres undefined)

pKi [1]: 7.65
Ratio Ki (Cavia porcellus): 63.8
pKi [2]: 5.84
Compound: CCc1cc(OCCCN2CCCC2)nc(-c2ccccc2)n1

pKi [1]: 6.34
Ratio Ki (Cavia porcellus): 3.8
pKi [2]: 5.75
Compound: Cc1cc(OCCCN2CCC(O)CC2)nc(-c2ccccc2)n1

pKi [1]: 7.44
Ratio Ki (Cavia porcellus): 26.1
pKi [2]: 6.02
Compound: Cc1cc(OCCCN2CCOCC2)nc(-c2ccccc2)n1

pKi [1]: < 5.70
pKi [2]: < 5.70
Compound: Cc1cc(OCCCCCCN2CCOCC2)nc(-c2ccccc2)n1

pKi [1]: 6.50
Ratio Ki (Cavia porcellus): 4.7
pKi [2]: 5.83
Compound: Cc1cc(OCCCN2CCC(=O)CC2)nc(-c2ccccc2)n1

pKi [1]: 6.82
Ratio Ki (Cavia porcellus): 8
pKi [2]: 5.92
Compound: Cc1cc(OCCCN2CCNCC2)nc(-c2ccccc2)n1

pKi [1]: 7.02
Ratio Ki (Cavia porcellus): 11.2
pKi [2]: 5.97
Compound: Cc1cc(OCCCCN2CCOCC2)nc(-c2ccccc2)n1

pKi [1]: 7.64
Ratio Ki (Cavia porcellus): 58.3
pKi [2]: 5.88
Compound: Cc1cc(OCCCN2CCN(C)CC2)nc(-c2ccccc2)n1

pKi [1]: 7.73
Ratio Ki (Cavia porcellus): 69.2
pKi [2]: 5.89
Compound: Cc1cc(OCCCN2CCCN(C)CC2)nc(-c2ccccc2)n1

pKi [1]: 7.78
Ratio Ki (Cavia porcellus): 84.7
pKi [2]: 5.85
Compound: Cc1cc(OCCCN2CCC(C)CC2)nc(-c2ccccc2)n1

pKi [1]: 6.94
Ratio Ki (Cavia porcellus): 12.5
pKi [2]: 5.84
Compound: Cc1cc(OC/C=C/CN2CCOCC2)nc(-c2ccccc2)n1

pKi [1]: < 5.70
pKi [2]: < 5.70
Compound: Cc1cc(OCCN2CCOCC2)nc(-c2ccccc2)n1

pKi [1]: 7.87
Ratio Ki (Cavia porcellus): 92.1
pKi [2]: 5.90
Compound: Cc1cc(OCCCN2CCCC2)nc(-c2ccccc2)n1

pKi [1]: 7.93
Ratio Ki (Cavia porcellus): 89.1
pKi [2]: 5.98
Compound: Cc1cc(OCCCN2CCCCC2)nc(-c2ccccc2)n1
